From ChEMBL document CHEMBL1275595, “Antimicrobial activity of a halocidin-derived peptide resistant to attacks by proteases” (2010)
≈ marks a conversion by molar mass, not a printed value. Calls of active or inactive are those of the source. The calls are words filed in the database; no cut-off is given here. Bridge positions count the residues as written; N and C are the ends. Peptide text beside a SMILES is read from it. I, II: the chains in the order shown.

Assays:
Pseudomonas aeruginosa = assay: Antimicrobial activity against multidrug-resistant Pseudomonas aeruginosa CCARM 2161 after 18 hrs by broth dilution method; assay type: functional; settings: CCARM 2161, 18 h
Method in brief: (§1)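 Broth dilution per CLSI. Bacteria were grown overnight to stationary phase in Mueller-Hinton broth and diluted in fresh MHB to 2 × 10^5 CFU/ml. Stocks at 640 μg/ml in 0.01% acetic acid were 2-fold serially diluted to 10 μg/ml, and 11 μl was added to 100 μl of bacteria. After 18 h at 37°C, MIC was the lowest concentration with no visible turbidity. Run in triplicate.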

Staphylococcus aureus [1] = assay: Antimicrobial activity against methicillin-resistant Staphylococcus aureus CCARM 3696 by radial diffusion assay incubated with trypsin; assay type: functional, organism-based
Micrococcus luteus = assay: Antimicrobial activity against Micrococcus luteus KCTC 9341 after 18 hrs by broth dilution method; assay type: functional; settings: KCTC 9341, 18 h
Method in brief: (§2)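 Broth microdilution following CLSI recommendations. Bacteria were grown overnight to stationary phase in Mueller-Hinton broth, then diluted in fresh MHB to 2 × 10^5 CFU/ml. Peptide or antibiotic stocks of 640 μg/ml in 0.01% acetic acid were serially 2-fold diluted to 10 μg/ml, and each was added to the bacterial suspension at 11 μl per 100 μl. Plates were incubated 18 h at 37°C. MIC was taken as the lowest concentration giving no visible turbidity, in triplicate.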

Staphylococcus aureus [2] = assay: Antimicrobial activity against methicillin-resistant Staphylococcus aureus CCARM 3696 by radial diffusion assay incubated with Staphylococcus aureus Culture supernatant for 1 hr; assay type: functional, organism-based
Staphylococcus aureus [3] = assay: Antimicrobial activity against methicillin-resistant Staphylococcus aureus CCARM 3696 by radial diffusion assay incubated with Pseudomonas aeruginosa Culture supernatant for 1 hr; assay type: functional, organism-based
Citrobacter freundii = assay: Antimicrobial activity against Citrobacter freundii KCTC 2359 after 18 hrs by broth dilution method; assay type: functional; settings: KCTC 2359, 18 h; method in brief: as §2
Bacillus subtilis = assay: Antimicrobial activity against Bacillus subtilis KCTC 2213 after 18 hrs by broth dilution method; assay type: functional; settings: KCTC 2213, 18 h; method in brief: as §2
Salmonella enterica = assay: Antimicrobial activity against Salmonella enterica KCTC 2930 after 18 hrs by broth dilution method; assay type: functional; settings: KCTC 2930, 18 h; method in brief: as §2
Staphylococcus aureus [4] = assay: Antimicrobial activity against methicillin-resistant Staphylococcus aureus CCARM 3696 by colony count assay incubated with trypsin for 1 hr; assay type: functional, organism-based
Method in brief: (§3)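 Peptide (20 μg) was incubated at 37°C with 50 nM trypsin in 100 μl of 10 mM sodium phosphate, then heated 10 min at 80°C and cooled. MRSA (100 μl, 2 × 10^7 CFU/ml) was added for 5 min. Aliquots were plated on TSA (1.5% agarose, 3% TSB in NaP) and counted after overnight growth at 37°C. Read-out was CFU/ml; repeated three times on different days.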

Staphylococcus aureus [5] = assay: Antimicrobial activity against methicillin-resistant Staphylococcus aureus CCARM 3696 by radial diffusion assay incubated with chymotrypsin for 1 hr; assay type: functional, organism-based
Escherichia coli = assay: Antimicrobial activity against Escherichia coli KCTC 1039 after 18 hrs by broth dilution method; assay type: functional; settings: KCTC 1039, 18 h; method in brief: as §2
Enterococcus faecium = assay: Antimicrobial activity against vancomycin-resistant Enterococcus faecium CCARM 5028 after 18 hrs by broth dilution method; assay type: functional; settings: CCARM 5028, 18 h; method in brief: as §1
Staphylococcus aureus [6] = assay: Antimicrobial activity against methicillin-resistant Staphylococcus aureus CCARM 3696 after 18 hrs by broth dilution method; assay type: functional; settings: CCARM 3696, 18 h; method in brief: as §1
Staphylococcus aureus [7] = assay: Antimicrobial activity against methicillin-resistant Staphylococcus aureus CCARM 3696 by radial diffusion assay incubated with matrix metalloprotease 7 for 1 hr; assay type: functional, organism-based
Staphylococcus aureus [8] = assay: Antimicrobial activity against methicillin-resistant Staphylococcus aureus CCARM 3696 by colony count assay incubated with trypsin for 20 mins; assay type: functional, organism-based; method in brief: as §3
Staphylococcus aureus [9] = assay: Antimicrobial activity against methicillin-resistant Staphylococcus aureus CCARM 3696 by colony count assay incubated with trypsin for 10 mins; assay type: functional, organism-based; method in brief: as §3
Klebsiella oxytoca = assay: Antimicrobial activity against Klebsiella oxytoca KCTC 1686 after 18 hrs by broth dilution method; assay type: functional; settings: KCTC 1686, 18 h; method in brief: as §2
Listeria monocytogenes = assay: Antimicrobial activity against Listeria monocytogenes KCTC 19111 after 18 hrs by broth dilution method; assay type: functional; settings: KCTC 19111, 18 h; method in brief: as §2
Staphylococcus aureus [10] = assay: Antimicrobial activity against methicillin-resistant Staphylococcus aureus CCARM 3696 by radial diffusion assay incubated with human wound fluid for 1 hr; assay type: functional, organism-based
Staphylococcus aureus [11] = assay: Antimicrobial activity against methicillin-resistant Staphylococcus aureus CCARM 3696 by radial diffusion assay incubated with chymotrypsin; assay type: functional, organism-based
Staphylococcus aureus [12] = assay: Antimicrobial activity against methicillin-resistant Staphylococcus aureus CCARM 3696 by radial diffusion assay incubated with human wound fluid for 4 hrs; assay type: functional, organism-based
Staphylococcus aureus [13] = assay: Antimicrobial activity against methicillin-resistant Staphylococcus aureus CCARM 3696 by radial diffusion assay incubated with matrix metalloprotease 7 for 5 mins; assay type: functional, organism-based

Structure (SMILES) | MIC (Pseudomonas aeruginosa) [µg/mL] | MIC (Micrococcus luteus) [µg/mL] | Activity (Staphylococcus aureus [2]) | Activity (Staphylococcus aureus [3]) | MIC (Citrobacter freundii) [µg/mL] | MIC (Bacillus subtilis) [µg/mL] | MIC (Salmonella enterica) [µg/mL] | Activity (Staphylococcus aureus [4]) | Activity (Staphylococcus aureus [5]) | MIC (Escherichia coli) [µg/mL] | MIC (Enterococcus faecium) [µg/mL] | MIC (Staphylococcus aureus [6]) [µg/mL] | Activity (Staphylococcus aureus [7]) | Activity (Staphylococcus aureus [8]) | Activity (Staphylococcus aureus [9]) | MIC (Klebsiella oxytoca) [µg/mL] | MIC (Listeria monocytogenes) [µg/mL] | Activity (Staphylococcus aureus [13]) | also measured
CC(C)C[C@H](NC(=O)CNC(=O)[C@H](Cc1cnc[nH]1)NC(=O)[C@H](Cc1cnc[nH]1)NC(=O)[C@H](CC(C)C)NC(=O)[C@H](CC(C)C)NC(=O)[C@H](C)NC(=O)[C@H](CCCCN)NC(=O)[C@H](CCCCN)NC(=O)[C@H](Cc1c[nH]c2ccccc12)NC(=O)[C@@H](N)CCCCN)C(=O)N[C@@H](CC(N)=O)C(=O)N[C@@H](CSSC[C@H](NC(=O)[C@H](CC(N)=O)NC(=O)[C@H](CC(C)C)NC(=O)CNC(=O)[C@H](Cc1cnc[nH]1)NC(=O)[C@H](Cc1cnc[nH]1)NC(=O)[C@H](CC(C)C)NC(=O)[C@H](CC(C)C)NC(=O)[C@H](C)NC(=O)[C@H](CCCCN)NC(=O)[C@H](CCCCN)NC(=O)[C@H](Cc1c[nH]c2ccccc12)NC(=O)[C@@H](N)CCCCN)C(=O)N[C@@H](C)C(=O)N[C@@H](CCCCN)C(=O)NCC(=O)N[C@H](C(=O)N[C@@H](CC(C)C)C(=O)N[C@@H](C)C(=O)O)C(C)C)C(=O)N[C@@H](C)C(=O)N[C@@H](CCCCN)C(=O)NCC(=O)N[C@H](C(=O)N[C@@H](CC(C)C)C(=O)N[C@@H](C)C(N)=O)C(C)C (I: H-KWKKALLHHGLNCAKGVLA-NH2 / II: H-KWKKALLHHGLNCAKGVLA-OH; disulfide I:13-II:13) | 4 (≈ 0.959 µM) | 4 (≈ 0.959 µM) | inactive | inactive | 4 (≈ 0.959 µM) | 2 (≈ 0.479 µM) | 2 (≈ 0.479 µM) | Active | Active | 2 (≈ 0.479 µM) | 2 (≈ 0.479 µM) | 4 (≈ 0.959 µM) | Active | inactive | inactive | 2 (≈ 0.479 µM) | 2 (≈ 0.479 µM) |  | Activity (Staphylococcus aureus [1]): inactive
CC(C)C[C@H](NC(=O)CNC(=O)[C@H](Cc1cnc[nH]1)NC(=O)[C@H](Cc1cnc[nH]1)NC(=O)[C@H](CC(C)C)NC(=O)[C@H](CC(C)C)NC(=O)[C@H](C)NC(=O)[C@H](CC(N)=O)NC(=O)[C@H](CC(C)C)NC(=O)[C@H](Cc1c[nH]c2ccccc12)NC(=O)[C@@H](N)CCCCN)C(=O)N[C@@H](CC(N)=O)C(=O)N[C@@H](CSSC[C@H](NC(=O)[C@H](CC(N)=O)NC(=O)[C@H](CC(C)C)NC(=O)CNC(=O)[C@H](Cc1cnc[nH]1)NC(=O)[C@H](Cc1cnc[nH]1)NC(=O)[C@H](CC(C)C)NC(=O)[C@H](CC(C)C)NC(=O)[C@H](C)NC(=O)[C@H](CC(N)=O)NC(=O)[C@H](CC(C)C)NC(=O)[C@H](Cc1c[nH]c2ccccc12)NC(=O)[C@@H](N)CCCCN)C(=O)N[C@@H](C)C(=O)N[C@@H](CCCCN)C(=O)NCC(=O)N[C@H](C(=O)N[C@@H](CC(C)C)C(=O)N[C@@H](C)C(N)=O)C(C)C)C(=O)N[C@@H](C)C(=O)N[C@@H](CCCCN)C(=O)NCC(=O)N[C@H](C(=O)N[C@@H](CC(C)C)C(=O)N[C@@H](C)C(N)=O)C(C)C (I: H-KWLNALLHHGLNCAKGVLA-NH2 / II: H-KWLNALLHHGLNCAKGVLA-NH2; disulfide I:13-II:13) | 4 (≈ 0.973 µM) | 4 (≈ 0.973 µM) | Active | Active | 4 (≈ 0.973 µM) | 2 (≈ 0.486 µM) | 4 (≈ 0.973 µM) |  | Active | 4 (≈ 0.973 µM) | 2 (≈ 0.486 µM) | 4 (≈ 0.973 µM) | Active |  |  | 4 (≈ 0.973 µM) | 4 (≈ 0.973 µM) |  | Activity (Staphylococcus aureus [10]): Active; Activity (Staphylococcus aureus [11]): Active; Activity (Staphylococcus aureus [12]): Active
CC[C@H](C)[C@H](NC(=O)[C@H](CCCCN)NC(=O)[C@H](CCC(=O)O)NC(=O)[C@H](CCCCN)NC(=O)[C@H](CO)NC(=O)[C@H](CCCCN)NC(=O)[C@H](CCCNC(=N)N)NC(=O)[C@H](Cc1ccccc1)NC(=O)[C@H](Cc1ccccc1)NC(=O)[C@H](CC(=O)O)NC(=O)CNC(=O)[C@H](CC(C)C)NC(=O)[C@@H](N)CC(C)C)C(=O)NCC(=O)N[C@@H](CCCCN)C(=O)N[C@@H](CCC(=O)O)C(=O)N[C@@H](Cc1ccccc1)C(=O)N[C@@H](CCCCN)C(=O)N[C@@H](CCCNC(=N)N)C(=O)N[C@H](C(=O)N[C@H](C(=O)N[C@@H](CCC(N)=O)C(=O)N[C@@H](CCCNC(=N)N)C(=O)N[C@H](C(=O)N[C@@H](CCCCN)C(=O)N[C@@H](CC(=O)O)C(=O)N[C@@H](Cc1ccccc1)C(=O)N[C@@H](CC(C)C)C(=O)N[C@@H](CCCNC(=N)N)C(=O)N[C@@H](CC(N)=O)C(=O)N[C@@H](CC(C)C)C(=O)N[C@H](C(=O)N1CCC[C@H]1C(=O)N[C@@H](CCCNC(=N)N)C(=O)N[C@H](C(=O)N[C@@H](CCC(=O)O)C(=O)N[C@@H](CO)C(=O)O)[C@@H](C)O)C(C)C)[C@@H](C)CC)C(C)C)[C@@H](C)CC [CATHELICIDIN] | > 64 | > 64 | inactive | inactive | 64 (≈ 14.2 µM) | 8 (≈ 1.78 µM) | > 64 | Active |  | 32 (≈ 7.12 µM) | 32 (≈ 7.12 µM) | > 64 |  | inactive | inactive | > 64 | 32 (≈ 7.12 µM) | inactive | 
CC[C@H](C)[C@H](NC(=O)CN)C(=O)NCC(=O)N[C@@H](CCCCN)C(=O)N[C@@H](Cc1ccccc1)C(=O)N[C@@H](CC(C)C)C(=O)N[C@@H](CCCCN)C(=O)N[C@@H](CCCCN)C(=O)N[C@@H](C)C(=O)N[C@@H](CCCCN)C(=O)N[C@@H](CCCCN)C(=O)N[C@@H](Cc1ccccc1)C(=O)NCC(=O)N[C@@H](CCCCN)C(=O)N[C@@H](C)C(=O)N[C@@H](Cc1ccccc1)C(=O)N[C@H](C(=O)N[C@@H](CCCCN)C(=O)N[C@H](C(=O)N[C@@H](CC(C)C)C(=O)N[C@@H](CCCCN)C(=O)N[C@@H](CCCCN)C(N)=O)[C@@H](C)CC)C(C)C [PEXIGANAN] (H-GIGKFLKKAKKFGKAFVKILKK-NH2) | 8 (≈ 3.23 µM) | 8 (≈ 3.23 µM) | inactive | inactive | 8 (≈ 3.23 µM) | 4 (≈ 1.61 µM) | 8 (≈ 3.23 µM) | Active |  | 4 (≈ 1.61 µM) | 8 (≈ 3.23 µM) | 16 (≈ 6.46 µM) |  | inactive | inactive | 8 (≈ 3.23 µM) | 16 (≈ 6.46 µM) | inactive | 
